# Reference: ChEMBL document CHEMBL5724801, “EUbOPEN Chemogenomics Library - Multiplex” (2024)
# Several values for one entry are separate records, joined by “and”; a condition that tells them apart may be missing. Equal values may be shown once.
# System: U2OS
# Test: Multiplex assay against U2OS
# Format: toxicity, cell-based
# Conditions: human
# Procedure, shortened: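 With compound added, live cells were imaged on a CQ1 microscope at 37°C and 5% CO2; staining with Hoechst33342, BioTracker Green Microtubule Cytoskeleton Dye, MitoTracker Red and Annexin V Alexa Fluor 680 had been done at seeding. The CellPathfinder machine-learning gating scheme split cells into Hoechst high-intensity objects or normal cells, normal cells into healthy, pyknosed or fragmented nuclei, and pyknosed cells into mitotic or apoptotic. The tubulin, mitochondrial-mass and membrane-permeability phenotypes are per cents of healthy-nucleus cells.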
# [1] = 12 h, 1 µM, compound concentration 1 uM
# [2] = 12 h, 10 µM, compound concentration 10 uM
# [3] = 24 h, 1 µM, compound concentration 1 uM
# [4] = 24 h, 10 µM, compound concentration 10 uM
# [5] = 48 h, 1 µM, compound concentration 1 uM
# [6] = 48 h, 10 µM, compound concentration 10 uM
compound,measurement,setting,value
Cc1cc(C)c(NC(=O)C2CC3CCC2C3)c(C)c1 (configuration not stated),Population Apoptotic (%),[1],35.29%
same,Population Fragmented Nuclei (%),[1],2.08% and 2.72%
same,Population Healthy Nuclei (%),[1],89.09% and 88.04%
same,Population Hoechst High Intensity Objects (%),[1],0%
same,Population Membrane Permeable-Phenotype (%),[1],1.75% and 1.23%
same,Population Mitochondria Different-Phenotype (%),[1],0.29% and 4.94%
same,Population Mitotic Cells (%),[1],64.71%
same,Population Normal (%),[1],100%
same,Population Pyknosed Nuclei (%),[1],8.83% and 9.24%
same,Population Tubulin-Different-Phenotype (%),[1],2.04% and 0%
same,Total Cell Count,[1],385 and 184
same,Population Apoptotic (%),[2],50% and 36%
same,Population Fragmented Nuclei (%),[2],2.53% and 4.4%
same,Population Healthy Nuclei (%),[2],88.71% and 79.87%
same,Population Hoechst High Intensity Objects (%),[2],0%
same,Population Membrane Permeable-Phenotype (%),[2],1.56% and 2.36%
same,Population Mitochondria Different-Phenotype (%),[2],0.26% and 8.66%
same,Population Mitotic Cells (%),[2],50% and 64%
same,Population Normal (%),[2],100%
same,Population Pyknosed Nuclei (%),[2],8.76% and 15.72%
same,Population Tubulin-Different-Phenotype (%),[2],0.52% and 1.57%
same,Total Cell Count,[2],434 and 159
same,Population Apoptotic (%),[3],42.86% and 36%
same,Population Fragmented Nuclei (%),[3],2.11% and 1.27%
same,Population Healthy Nuclei (%),[3],84.48% and 88.19%
same,Population Hoechst High Intensity Objects (%),[3],0.19% and 0%
same,Population Membrane Permeable-Phenotype (%),[3],1.36% and 1.91%
same,Population Mitochondria Different-Phenotype (%),[3],0.23% and 2.39%
same,Population Mitotic Cells (%),[3],57.14% and 64%
same,Population Normal (%),[3],99.81% and 100%
same,Population Pyknosed Nuclei (%),[3],13.41% and 10.55%
same,Population Tubulin-Different-Phenotype (%),[3],0.91% and 0%
same,Total Cell Count,[3],523 and 237
same,Population Apoptotic (%),[4],34.38% and 46.43%
same,Population Fragmented Nuclei (%),[4],2.9% and 2.49%
same,Population Healthy Nuclei (%),[4],86.2% and 83.58%
same,Population Hoechst High Intensity Objects (%),[4],0.17% and 0%
same,Population Membrane Permeable-Phenotype (%),[4],1.19%
same,Population Mitochondria Different-Phenotype (%),[4],0.4% and 3.57%
same,Population Mitotic Cells (%),[4],65.62% and 53.57%
same,Population Normal (%),[4],99.83% and 100%
same,Population Pyknosed Nuclei (%),[4],10.9% and 13.93%
same,Population Tubulin-Different-Phenotype (%),[4],0.79% and 2.38%
same,Total Cell Count,[4],588 and 201
same,Population Apoptotic (%),[5],45% and 48.57%
same,Population Fragmented Nuclei (%),[5],2.82% and 2%
same,Population Healthy Nuclei (%),[5],88.83% and 89.25%
same,Population Hoechst High Intensity Objects (%),[5],0%
same,Population Membrane Permeable-Phenotype (%),[5],2% and 1.96%
same,Population Mitochondria Different-Phenotype (%),[5],0.12% and 3.08%
same,Population Mitotic Cells (%),[5],55% and 51.43%
same,Population Normal (%),[5],100%
same,Population Pyknosed Nuclei (%),[5],8.35% and 8.75%
same,Population Tubulin-Different-Phenotype (%),[5],1.53% and 0.28%
same,Total Cell Count,[5],958 and 400
same,Population Apoptotic (%),[6],38.02% and 53.12%
same,Population Fragmented Nuclei (%),[6],3.32% and 3.75%
same,Population Healthy Nuclei (%),[6],86.1% and 87.03%
same,Population Hoechst High Intensity Objects (%),[6],0%
same,Population Membrane Permeable-Phenotype (%),[6],1.52% and 2.32%
same,Population Mitochondria Different-Phenotype (%),[6],0.1% and 3.97%
same,Population Mitotic Cells (%),[6],61.98% and 46.88%
same,Population Normal (%),[6],100%
same,Population Pyknosed Nuclei (%),[6],10.58% and 9.22%
same,Population Tubulin-Different-Phenotype (%),[6],1.22% and 1.99%
Nc1nccc(-c2ccn3c(N)nccc23)n1,Population Apoptotic (%),[1],36.59% and 39.13%
same,Population Fragmented Nuclei (%),[1],1.59% and 3.62%
same,Population Healthy Nuclei (%),[1],89.07% and 79.71%
same,Population Hoechst High Intensity Objects (%),[1],0%
same,Population Membrane Permeable-Phenotype (%),[1],0.51% and 5.45%
same,Population Mitochondria Different-Phenotype (%),[1],0.26% and 7.27%
same,Population Mitotic Cells (%),[1],63.41% and 60.87%
same,Population Normal (%),[1],100%
same,Population Pyknosed Nuclei (%),[1],9.34% and 16.67%
same,Population Tubulin-Different-Phenotype (%),[1],1.28% and 0.91%
same,Population Apoptotic (%),[2],37.93% and 47.62%
same,Population Fragmented Nuclei (%),[2],1.07% and 2.9%
same,Population Healthy Nuclei (%),[2],91.15% and 81.88%
same,Population Hoechst High Intensity Objects (%),[2],0%
same,Population Membrane Permeable-Phenotype (%),[2],0.88% and 1.77%
same,Population Mitochondria Different-Phenotype (%),[2],0.59% and 8.85%
same,Population Mitotic Cells (%),[2],62.07% and 52.38%
same,Population Normal (%),[2],100%
same,Population Pyknosed Nuclei (%),[2],7.77% and 15.22%
same,Population Tubulin-Different-Phenotype (%),[2],1.47% and 0%
same,Total Cell Count,[2],373 and 138
same,Population Apoptotic (%),[3],48.28% and 64.29%
same,Population Fragmented Nuclei (%),[3],1.88% and 4%
same,Population Healthy Nuclei (%),[3],88.23% and 88%
same,Population Hoechst High Intensity Objects (%),[3],0%
same,Population Membrane Permeable-Phenotype (%),[3],0% and 3.25%
same,Population Mitochondria Different-Phenotype (%),[3],0.39% and 5.19%
same,Population Mitotic Cells (%),[3],51.72% and 35.71%
same,Population Normal (%),[3],100%
same,Population Pyknosed Nuclei (%),[3],9.9% and 8%
same,Population Tubulin-Different-Phenotype (%),[3],1.16% and 0.65%
same,Population Apoptotic (%),[4],40.48% and 37.04%
same,Population Fragmented Nuclei (%),[4],3.09% and 2.73%
same,Population Healthy Nuclei (%),[4],88.8% and 82.51%
same,Population Hoechst High Intensity Objects (%),[4],0%
same,Population Membrane Permeable-Phenotype (%),[4],0.22% and 0.66%
same,Population Mitochondria Different-Phenotype (%),[4],0.22% and 2.65%
same,Population Mitotic Cells (%),[4],59.52% and 62.96%
same,Population Normal (%),[4],100%
same,Population Pyknosed Nuclei (%),[4],8.11% and 14.75%
same,Population Tubulin-Different-Phenotype (%),[4],1.09% and 0%
same,Total Cell Count,[4],518 and 183
same,Population Apoptotic (%),[5],45.74% and 43.75%
same,Population Fragmented Nuclei (%),[5],1.77% and 2.26%
same,Population Healthy Nuclei (%),[5],88.99% and 85.66%
same,Population Hoechst High Intensity Objects (%),[5],0%
same,Population Membrane Permeable-Phenotype (%),[5],1.33% and 2.64%
same,Population Mitochondria Different-Phenotype (%),[5],0.11% and 5.73%
same,Population Mitotic Cells (%),[5],54.26% and 56.25%
same,Population Normal (%),[5],100%
same,Population Pyknosed Nuclei (%),[5],9.24% and 12.08%
same,Population Tubulin-Different-Phenotype (%),[5],1.44% and 1.32%
same,Population Apoptotic (%),[6],43.48% and 40%
same,Population Fragmented Nuclei (%),[6],3.29% and 3.46%
same,Population Healthy Nuclei (%),[6],87.54% and 84.43%
same,Population Hoechst High Intensity Objects (%),[6],0% and 0.34%
same,Population Membrane Permeable-Phenotype (%),[6],0.91% and 2.05%
same,Population Mitochondria Different-Phenotype (%),[6],0.23% and 2.87%
same,Population Mitotic Cells (%),[6],56.52% and 60%
same,Population Normal (%),[6],100% and 99.66%
same,Population Pyknosed Nuclei (%),[6],9.17% and 12.11%
same,Population Tubulin-Different-Phenotype (%),[6],1.03% and 2.46%
